Data set [1] can be described thus: Metabolic stability in C57BL/6 mouse liver microsomes assessed as half life. Type of data set: ADME, Microsome. As to conditions: time 2 min. In general terms: Liver microsomes are vesicles of endoplasmic reticulum, rich in cytochrome P450 enzymes.
In data set [2] the target is T1, Peroxisome proliferator-activated receptor alpha (Homo sapiens) (UniProt Q07869).
T1 sequence (whole entry): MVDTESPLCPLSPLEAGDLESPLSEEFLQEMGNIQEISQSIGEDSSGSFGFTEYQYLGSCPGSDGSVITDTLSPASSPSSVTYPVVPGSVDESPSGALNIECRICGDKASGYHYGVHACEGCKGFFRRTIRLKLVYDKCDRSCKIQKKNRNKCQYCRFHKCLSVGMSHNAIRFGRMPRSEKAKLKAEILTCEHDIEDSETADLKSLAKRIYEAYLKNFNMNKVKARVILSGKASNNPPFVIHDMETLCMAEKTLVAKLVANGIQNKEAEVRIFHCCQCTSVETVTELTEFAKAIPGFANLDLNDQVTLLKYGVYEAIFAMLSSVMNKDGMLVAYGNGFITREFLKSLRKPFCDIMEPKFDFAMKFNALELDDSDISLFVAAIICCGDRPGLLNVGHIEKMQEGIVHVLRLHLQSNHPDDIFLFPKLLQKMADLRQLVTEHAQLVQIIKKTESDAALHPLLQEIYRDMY
The data set is described as follows: Stabilization of human PPARalpha LBD assessed as change in melting temperature at 25 uM by thermal shift assay. The method in brief: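 Purified hPPAR LBD at 1 mg/mL (∼25 μM) with ligand (α-LBD at 25 μM; γ- and δ-LBD at 50 μM). Static light scattering at 473 nm from 25 to 70 °C in 0.5 °C steps, 1 °C/min. Tm from four-parameter fit; ΔTm relative to DMSO; mean ± SEM, N = 3.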

The target of data set [3] is T1, Peroxisome proliferator-activated receptor alpha (Homo sapiens). Description: Agonist activity at human PPARalpha transfected in HEK293 cells assessed as relative luciferase unit at 50 uM measured after 16 hrs by luciferase reporter gene assay. It is filed as cell-based. As to conditions: filed as agonist. The method in brief: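 GAL4-hPPAR (α or γ) plus UAS-luciferase and β-galactosidase transiently co-transfected into HEK293 cells, then treated with 50 μM compound for 16 h. RLU = luciferase/β-galactosidase × time, vehicle (DMSO) set to 1. Mean ± SD, N = 3; one-way ANOVA with Holm–Šidák vs vehicle.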
(Reporter assays use an easily measured gene product as a stand-in for the process of interest.)

The target of data set [4] is T2, Peroxisome proliferator-activated receptor alpha (Homo sapiens, UniProt Q07869).
T2 sequence (Q07869 whole entry): T1 sequence (whole entry)
The data set is described as follows: Agonist activity at human PPARalpha expressed in HEK293 cells by luciferase/beta-galactosidase reporter gene assay. Type of data set: cell-based. Summed up: (§1)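 HEK293 cells in charcoal-stripped FBS, calcium phosphate co-transfected with GAL4-hPPAR LBD fusion, UAS-luciferase and β-galactosidase. Ligand added 6–8 h post transfection, full dose–response, harvested 14–16 h later. Luciferase normalized to β-galactosidase.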

Data set [5] has as its target T3, Peroxisome proliferator-activated receptor gamma (Homo sapiens) (UniProt P37231).
T3 sequence (whole entry): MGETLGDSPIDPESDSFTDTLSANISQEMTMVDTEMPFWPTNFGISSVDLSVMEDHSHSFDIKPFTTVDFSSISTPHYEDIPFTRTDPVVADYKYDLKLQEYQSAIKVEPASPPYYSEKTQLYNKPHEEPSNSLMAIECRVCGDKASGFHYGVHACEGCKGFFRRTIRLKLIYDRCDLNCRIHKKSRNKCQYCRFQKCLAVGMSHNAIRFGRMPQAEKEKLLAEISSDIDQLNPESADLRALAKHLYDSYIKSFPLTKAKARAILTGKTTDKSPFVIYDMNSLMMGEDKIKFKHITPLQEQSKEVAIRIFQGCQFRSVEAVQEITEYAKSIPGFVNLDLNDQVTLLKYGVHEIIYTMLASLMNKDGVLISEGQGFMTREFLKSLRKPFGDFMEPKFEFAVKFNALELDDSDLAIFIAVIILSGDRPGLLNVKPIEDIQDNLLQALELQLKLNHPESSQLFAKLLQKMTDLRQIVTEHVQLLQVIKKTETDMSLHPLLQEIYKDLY
The data set is described as follows: Stabilization of human PPARgamma LBD assessed as change in melting temperature at 50 uM by thermal shift assay.

In data set [6] the target is T4, Peroxisome proliferator-activated receptor alpha (Mus musculus) (UniProt P23204).
T4 sequence (whole entry): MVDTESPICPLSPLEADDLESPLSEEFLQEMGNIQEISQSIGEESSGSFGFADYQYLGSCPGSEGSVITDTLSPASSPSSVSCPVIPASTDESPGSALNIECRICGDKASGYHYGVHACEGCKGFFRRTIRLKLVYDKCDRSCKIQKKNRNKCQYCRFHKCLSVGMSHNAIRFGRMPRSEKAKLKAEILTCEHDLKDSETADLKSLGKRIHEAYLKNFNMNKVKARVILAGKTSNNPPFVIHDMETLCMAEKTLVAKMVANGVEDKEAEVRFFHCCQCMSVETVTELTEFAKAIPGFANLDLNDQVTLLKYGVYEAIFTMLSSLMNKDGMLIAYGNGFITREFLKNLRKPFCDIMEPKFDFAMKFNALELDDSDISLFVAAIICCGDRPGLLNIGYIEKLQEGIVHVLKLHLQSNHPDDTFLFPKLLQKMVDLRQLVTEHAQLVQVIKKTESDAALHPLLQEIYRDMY
Description: Agonist activity at human PPARalpha in mouse hepatocytes assessed as induction of Pdk4 mRNA expression at 50 uM incubated for 16 hrs by quantitative real-time PCR analysis. Type of data set: cell-based. The note with it: Hepatocyte, filed as agonist. Summed up:
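Collagenase-perfused mouse primary hepatocytes from WT mice, plated 2 h in attachment medium, overnight in M199 with 5% charcoal-stripped FBS and 1 nM insulin. Treated next day in serum-free M199 with 50 μM compound for 16 h. RNA qPCR (SYBR Green), comparative Ct method.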
Background: Real-time PCR tracks product formation cycle by cycle.

For data set [7], the target named is T1, Peroxisome proliferator-activated receptor alpha (Homo sapiens). The data set is described as follows: Agonist activity at human PPARalpha expressed in HEK293 cells assessed as maximal activity by luciferase/beta-galactosidase reporter gene assay relative to GW7647. Type of data set: cell-based. The method in brief: as §1
The nature of data set [8]: Metabolic stability in C57BL/6 mouse liver microsomes assessed as parent compound remaining incubated for 120 mins. Type of data set: ADME, Microsome. As to conditions: read-out: Stability.
Data set [9] deals with T5, Peroxisome proliferator-activated receptor delta (Homo sapiens) (UniProt Q03181).
T5 sequence (whole entry): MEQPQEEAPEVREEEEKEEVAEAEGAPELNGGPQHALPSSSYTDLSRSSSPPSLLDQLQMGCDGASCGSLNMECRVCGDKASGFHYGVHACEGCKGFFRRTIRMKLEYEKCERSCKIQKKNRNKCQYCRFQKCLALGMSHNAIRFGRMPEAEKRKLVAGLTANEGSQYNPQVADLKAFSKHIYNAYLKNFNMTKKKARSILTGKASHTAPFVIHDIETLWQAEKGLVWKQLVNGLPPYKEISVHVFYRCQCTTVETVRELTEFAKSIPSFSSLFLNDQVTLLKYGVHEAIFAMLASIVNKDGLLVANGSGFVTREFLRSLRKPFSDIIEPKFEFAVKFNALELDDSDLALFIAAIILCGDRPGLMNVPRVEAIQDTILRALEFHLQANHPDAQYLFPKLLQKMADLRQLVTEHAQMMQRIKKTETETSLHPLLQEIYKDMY
The data set is described as follows: Stabilization of human PPARdelta LBD assessed as change in melting temperature at 50 uM by thermal shift assay.

Results on three compounds are retold here after ChEMBL document CHEMBL5154715, “Phenolic Lipids Derived from Cashew Nut Shell Liquid to Treat Metabolic Diseases” (J Med Chem, 2022).

pEC50: −log10 of the molar value. Active and inactive are the calls of the source. No cut-off for these calls is given here.

As to `CCCCCCCCCCCCCCCc1cccc(OC(C)=O)c1C(=O)O`, the half-life in data set [1] was found to be 0.0333 h. Moreover, the values for the shift in melting temperature (ΔTm) in data set [2], in data set [5] and in data set [9] were 17.4 °C, 4.4 °C and 12 °C, respectively. The outcome in data set [3] and in data set [6] was Active. The pEC50 in [4] was 5.62. The Emax in data set [7] (filed as agonist) was above 90%. In addition, the remaining at 2 h in data set [8] turned out to be 0%.
In the case of `CCCCCC/C=C\CCCCCCCc1cccc(OC(C)(C)C(=O)O)c1`, in [1], the half-life was determined as 13.9 h. For the same compound, the ΔTm is 3.8 °C in data set [2], 5.6 °C in data set [5] and 6.8 °C in data set [9]. Besides, the outcome in data set [3] and in data set [6] was Active. Further, the negative-log EC50 (pEC50) in data set [4] is 6.15. Further, in data set [7] (filed as agonist), the Emax is above 90%. Further, the remaining at 2 h in data set [8] stood at 90%.
For the compound `CCCCCCCCCCCCCCCc1cccc(OC(C)(C)C(=O)O)c1`, the half-life in data set [1] is 6 h. Further, the results for the thermal shift (ΔTm) in data set [2], in data set [5] and in [9] were 10.8 °C, 6.3 °C and 11.3 °C, respectively. For the same compound, the result in data set [3] and in [6] was Active. Besides, the negative logarithm of the EC50 (pEC50) in data set [4] was 6.30. In addition, the Emax in data set [7] worked out at 30%. Moreover, the remaining at 2 h in data set [8] turned out to be 79%.

For orientation: half-life means the time in which the quantity being followed falls by half. By ΔTm is commonly meant the change in melting temperature against a reference sample. Usually pEC50 stands for the EC50 on a negative log10 scale, so that one unit is a factor of ten. Higher therefore signals a small EC50.
